Results: ChEMBL document CHEMBL5120910, “Small-Molecule Gankyrin Inhibition as a Therapeutic Strategy for Breast and Lung Cancer” (J Med Chem, 2022)
Active and inactive are the calls of the source. No cut-off for these calls is given here.

Tests used:
A549 = test: Antiproliferative activity against human A549 cells assessed as cell growth inhibition measured after 72 hrs by MTT assay; type: functional, cell-based; settings: A549, 72 h
Summary of the method: (§1)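 Cells seeded at 2.5 × 10^4 cells/well, allowed 24 h before dosing, then exposed to increasing concentrations (0.5% DMSO final) for 72 h at 37 °C, 5% CO2. MTT added at 1 mg/mL final in complete media for 2 h, formazan dissolved in DMSO, absorbance read at 570 nm. 6–8 repeats per treatment; IC50 from concentration–response fit.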

MDA-MB-231 [1] = test: Antiproliferative activity against human MDA-MB-231 cells assessed as cell growth inhibition measured after 72 hrs by MTT assay; type: functional, cell-based; settings: MDA-MB-231, 72 h; summary of the method: as §1
[2] = Cytotoxicity against HEK293 cells assessed as cell growth inhibition measured after 72 hrs by MTT assay; type: toxicity, cell-based; settings: human; summary of the method: as §1
MDA-MB-231 [3] = test: Induction of cell cycle arrest in human MDA-MB-231 cells assessed as increase in cell accumulation at G0/G1 phase at 2 uM measured after 72 hrs by propidium iodide staining based flow cytometry analysis; type: functional
Summary of the method: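 Cells in 10 cm dishes treated for 72 h (0.1% DMSO final; DMSO-only control). Harvested in cold PBS, fixed in 70% ethanol at −20 °C overnight, stained with PI for 40 min at 37 °C, then analysed by flow/imaging cytometry for G0/G1, S and G2/M fractions. Mean ± SD, n = 3.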

[4] = target: T1, 26S proteasome non-ATPase regulatory subunit 10 (Homo sapiens) (UniProt O75832); test: Binding affinity to gankyrin (unknown origin) assessed as change in melting temperature at 300 uM by SYPRO orange staining based thermal shift assay
T1 sequence (whole entry): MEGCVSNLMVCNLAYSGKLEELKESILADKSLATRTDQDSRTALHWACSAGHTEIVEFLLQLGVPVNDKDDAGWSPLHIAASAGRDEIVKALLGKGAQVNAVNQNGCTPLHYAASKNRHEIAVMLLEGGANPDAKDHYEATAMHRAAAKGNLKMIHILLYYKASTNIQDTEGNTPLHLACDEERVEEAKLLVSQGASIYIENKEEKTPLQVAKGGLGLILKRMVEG

MDA-MB-231 [5] = test: Inhibition of colony formation in human MDA-MB-231 cells at 2 uM incubated for 48 hrs followed by replacement of fresh media every alternative day measured after 7 days by crystal violet staining based clonogenic assay relative to control; values are per cent of control; settings: MDA-MB-231, 216 h
MDA-MB-231 [6] = test: Induction of cell cycle arrest in human MDA-MB-231 cells at 2 uM measured after 72 hrs by propidium iodide staining based flow cytometry analysis
[7] = target: T1, 26S proteasome non-ATPase regulatory subunit 10 (Homo sapiens); test: Binding affinity to gankyrin in human MDA-MB-231 cells assessed as decrease in thermal stability at 2 uM incubated for 48 hrs followed by heat treatment at 50 to 65 degreeC by CETSA; type: cell-based
Summary of the method: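 CETSA: cells treated with compound for 48 h, then heated across a temperature range. Soluble gankyrin was detected by western blot and melt curves were constructed. Mean ± SD, n = 3.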

MDA-MB-231 [8] = test: Antitumor activity in human MDA-MB-231 cells cultured as 3D spheroids assessed as fold decrease in spheroid volume at 1 uM measured up to 15 days by inverted microscopic analysis; type: functional; settings: time <= 15 day
Summary of the method: (§2)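 Spheroids formed from 2000 cells/well in ultra-low attachment U-bottom wells over 3 days, then given a single dose on day 3. Half the media was replenished every 3 days. Transmitted-light images were taken through day 15, and spheroid volume was computed from images and expressed as fold-difference. Mean ± SD, n = 8; unpaired t-test.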

[9] = target: T1, 26S proteasome non-ATPase regulatory subunit 10 (Homo sapiens); test: Binding affinity to gankyrin (unknown origin) expressed in Escherichia coli BL21 (DE3) expression system assessed as decrease in thermal denaturation at 1.5 uM measured at 5 to 90 degreeC by circular dichroism spectropolarimeter analysis
Summary of the method: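 Recombinant His-tagged gankyrin expressed in E. coli BL21(DE3) Codon+RIL (IPTG 1 mM, 25 °C, ~5 h) and purified by Ni2+-IMAC. Thermal denaturation followed by CD at 217 nm over 5–90 °C with compound at 1.5 μM.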

MDA-MB-231 [10] = test: Antitumor activity against human MDA-MB-231 cells tumor spheroids assessed as increase in dead cells by measuring red fluorescence intensity at 1 to 2 uM measured at 15 days by EthD-III staining based fluorescence microscopic analysis; type: functional, cell-based; settings: dose 1-2 µM, time 15.0 day
Summary of the method: (§3)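 Live/dead staining of 3D spheroids at day 15 after single-dose treatment: media replaced by kit reagent with calcein AM (live, green) and EthD-III (dead, red), 30 min in dark at room temperature, imaged at 4X by fluorescence microscopy. Mean ± SD, n = 4; unpaired Student's t-test.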

[11] = Metabolic stability in human liver microsomes assessed as compound remaining preincubated for 10 mins followed by NADPH addition measured after 60 mins by HPLC analysis; type: ADME, Microsome; settings: read-out: Stability
[12] = Antiproliferative activity against human HuH-6 cells assessed as cell growth inhibition measured after 72 hrs by MTT assay; type: functional, cell-based; settings: HuH-6, 72 h; summary of the method: as §1
HuH-6 [13] = test: Inhibition of gankyrin-proteasome protein-protein interaction in human HuH-6 cells assessed as increase in Rb level at 0.12 to 1 uM measured after 48 hrs by Western blotting analysis; type: cell-based; settings: dose 0.12-1 µM
Summary of the method: (§4)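 Cells in 10 cm dishes treated with varying concentrations (0.5% DMSO final) or DMSO only for 48 h. Lysed in RIPA with protease/phosphatase inhibitors on ice for 60 min. 15 μg protein resolved under reducing conditions, transferred to PVDF, and probed for p53, phospho-p53 S6/S15, Rb, gankyrin and cyclophilin. Detection by HRP-secondary ECL.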

MDA-MB-231 [14] = test: Antitumor activity in human MDA-MB-231 cells cultured as 3D spheroids assessed as fold decrease in spheroid volume at 2 uM measured up to 15 days by inverted microscopic analysis; type: functional; settings: time <= 15 day; summary of the method: as §2
MDA-MB-231 [15] = test: Antitumor activity against human MDA-MB-231 cells tumor spheroids assessed as decrease in live cells by measuring green fluorescence intensity at 1 to 2 uM measured at 15 days by calcein AM staining based fluorescence microscopic analysis; type: functional, cell-based; settings: dose 1-2 µM, time 15.0 day; summary of the method: as §3
HuH-6 [16] = test: Inhibition of gankyrin-proteasome protein-protein interaction in human HuH-6 cells assessed as increase in p53 level at 0.12 to 1 uM measured after 48 hrs by Western blotting analysis; type: cell-based; settings: dose 0.12-1 µM; summary of the method: as §4
MDA-MB-231 [17] = test: Inhibition of gankyrin-proteasome protein-protein interaction in human MDA-MB-231 cells assessed as increase in Rb level at 0.25 to 2 uM measured after 48 hrs by Western blotting analysis; type: cell-based; settings: dose 0.25-2 µM; summary of the method: as §4

Structure (SMILES)	IC50 (A549)	IC50 (MDA-MB-231 [1])	also measured
COC(=O)c1ccc(-c2cn(CCCC(=S)Nc3ccc(-c4ccccc4)cc3)nn2)cc1	42.3 µM	> 100 µM	–
COC(=O)c1ccc(-n2cc(CCCOC(=O)c3ccc(C)cc3)nn2)cc1	> 100 µM	> 100 µM	–
COC(=O)c1ccc(-n2cc(CCCNC(=O)c3ccc(C)cc3)nn2)cc1	> 100 µM	> 100 µM	–
COC(=O)c1ccc(-n2cc(CCCNC(=O)Nc3ccc(C)cc3)nn2)cc1	36.4 µM	11.6 µM	–
COC(=O)c1ccc(-n2cc(CCCOc3ccc(C)cc3)nn2)cc1	> 100 µM	14.2 µM	–
COC(=O)c1ccc(-n2cc(CCCc3nnc(-c4ccc(C)cc4)o3)nn2)cc1	65.1 µM	21.5 µM	–

Now from value to compound, other results behind:

IC50 (A549)	IC50 (MDA-MB-231 [1])	Structure (SMILES)	also measured
> 100 µM	> 100 µM	COC(=O)c1ccc(-c2nnc(CCCOS(=O)(=O)c3ccc(C)cc3)o2)cc1	–
> 100 µM	39.1 µM	COC(=O)c1ccc(-c2cn(CCCOS(=O)(=O)c3ccc(C)cc3)nn2)cc1	–
7.9 µM	8.1 µM	COC(=O)c1ccc(-n2cc(CCCC(=S)Nc3ccc(C)cc3)nn2)cc1	–
> 100 µM	> 100 µM	COC(=O)c1ccc(-c2nnn(CCCOS(=O)(=O)c3ccc(C)cc3)n2)cc1	–
> 100 µM	33 µM	COC(=O)c1ccc(-n2cc(CCCNc3ccc(C)cc3)nn2)cc1	–
46.5 µM	> 100 µM	COC(=O)c1ccc(-n2cc(CCCNC(=S)Nc3ccc(C)cc3)nn2)cc1	–
19.1 µM	2 µM	O=C(CCCn1cc(-c2ccc(C(F)(F)F)cc2)nn1)Nc1ccc(-c2ccccc2)cc1	IC50 at 72 h [2]: > 100 µM; Activity (MDA-MB-231 [3]): Active; Activity [4]: Active; growth, % of control at 2 µM (MDA-MB-231 [5]): 46.3%; Activity (MDA-MB-231 [6]): Active; Activity [7]: Active; fold change (FC) (MDA-MB-231 [8]): 2.3; Activity [9]: Active; Activity (MDA-MB-231 [10]): Active; remaining at 1 h [11]: 60%; IC50 [12]: 1.1 µM; Activity (HuH-6 [13]): Active; fold change (FC) (MDA-MB-231 [14]): 3.2; Activity (MDA-MB-231 [15]): Active; Activity (HuH-6 [16]): Active; Activity (MDA-MB-231 [17]): Active
